Screening results (PubChem)
PHOSPHO1 inh – PHOSPHO1 (human) inhibition; Q8TCT1; recombinant PHOSPHO1, absorbance phosphatase assay; inhibition, % at 13.3 µM; hit rate 1.1% among 290,000; in the data active means inhibition above about 60%
Target sequence (Q8TCT1 whole entry, looked up): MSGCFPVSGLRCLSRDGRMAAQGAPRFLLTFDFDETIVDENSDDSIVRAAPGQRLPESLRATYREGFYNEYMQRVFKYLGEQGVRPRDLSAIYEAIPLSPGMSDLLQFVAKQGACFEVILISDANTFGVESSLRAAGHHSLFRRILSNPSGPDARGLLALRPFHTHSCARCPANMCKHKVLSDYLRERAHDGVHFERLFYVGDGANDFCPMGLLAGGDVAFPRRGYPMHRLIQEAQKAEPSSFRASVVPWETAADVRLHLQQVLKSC
KCNQ1 act – human KCNQ1 channel potentiation or activation; hit rate 0.35% among 310,000; P51787; CHO-K1 KCNQ1, thallium flux FluxOR fluorescence; hits give high values; B-score at 10 µM; AID 2648;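 active means fluorescence ratio B-score, a plate-corrected score, at least three library SD, with initial intensity B-score within 5 SD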
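assay system = CHO-K1 cells stably expressing KCNQ1 | medium = assay buffer, equal DMSO in all wells | timing = 37 °C overnight plating, 90-min dark dye load, 20-min compound pretreatment | measured by = kinetic FluxOR thallium fluorescence, 10-s 1-Hz baseline, 110-s post-stimulus read | measure = fluorescence change relative to baseline, converted to B score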
hERG rescue – shields human hERG channel from block by proarrhythmic agents | Q12809 | CHO-hERG, FluxOR thallium flux, dofetilide IC70 present | activation (rescue from dofetilide block), less the hit threshold, % at 10 µM | hit rate 0.51% among 310,000 | AID 1511;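 active means activation above the mean of controls blocked by dofetilide plus 5 SD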;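 further: thallium influx through hERG after potassium depolarization seen as dye fluorescence rise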
KCNK3 block – human KCNK3 channel inhibition, primary screen | CHO-KCNK3 thallium flux, FluxOR fluorescence; hits give low values | B-score at 10 µM | hit rate 0.84% among 340,000 | AID 602410;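 active means B-score under library mean minus 4 SD, starting fluorescence ratio at most library mean plus 5 SD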;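 further: more negative B-score means stronger inhibition of thallium flux through KCNK3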
Target sequence (O14649 whole entry, looked up): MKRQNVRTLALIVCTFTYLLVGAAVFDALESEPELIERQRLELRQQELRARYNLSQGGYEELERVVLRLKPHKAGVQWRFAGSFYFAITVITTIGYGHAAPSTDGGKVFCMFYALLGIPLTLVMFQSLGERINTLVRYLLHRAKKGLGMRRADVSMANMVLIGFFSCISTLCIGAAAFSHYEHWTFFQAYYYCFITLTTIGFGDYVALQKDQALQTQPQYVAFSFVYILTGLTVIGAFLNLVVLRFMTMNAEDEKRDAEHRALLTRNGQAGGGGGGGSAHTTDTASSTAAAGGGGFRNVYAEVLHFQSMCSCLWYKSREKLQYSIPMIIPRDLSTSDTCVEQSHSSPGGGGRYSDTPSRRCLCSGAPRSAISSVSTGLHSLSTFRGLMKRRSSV
KCNQ1 inh – human KCNQ1 channel inhibition; hit rate 1.3% among 310,000; P51787; B-score at 10 µM; CHO-K1 KCNQ1, FluxOR thallium flux fluorescence; hits give high values;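 active means compounds whose thallium flux B-score, printed positive for inhibition, exceeds three library SD while starting fluorescence stays within three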;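 further: channel opened by potassium depolarization with thallium stimulus after 20 min compound exposure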
KCNK9 inh – inhibitors of human KCNK9 two-pore domain potassium channel | Q9NPC2 | HEK293 KCNK9, FluxOR thallium flux fluorescence; hits give low values | B-score at 10 µM | hit rate 1.2% among 310,000;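 active means ratio B-score over 3 SD below the library mean, with starting fluorescence within 5 SD of its mean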;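 further: negative B-score means less thallium flux so channel inhibition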
KCNQ1 inh valid – human KCNQ1 channel inhibition, validation assay | shares compounds with KCNQ1 inh | KCNQ1 cell line, FluxOR thallium flux fluorescence | inhibition, % at 10 µM | hit rate 93% among 1,600;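 active means primary screen active, with duplicate mean exceeding buffer control mean plus 3 SD of buffer wells, cut at about 28% in these data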
CHO KCNQ1 ctr – activity in parental CHO cells lacking KCNQ1. shares compounds with KCNQ1 inh. parental CHO-K1, FluxOR thallium flux fluorescence ratio; hits give low values; zero means no signal rise above baseline. hit rate 21% among 1,600. fluorescence ratio (Tl flux) at 10 µM;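 active means mean of duplicate thallium-flux fluorescence ratios in parental host cells more than 5 SD below the buffer control mean, cut at about 0.38 in these data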;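 further: ratio is peak minus minimum fluorescence divided by baseline fluorescence; actives read low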
KCNQ1 ephys val – blocks human KCNQ1 current in automated patch clamp. hit rate 20% among 490. shares compounds with KCNQ1 inh. calls only at 10 µM. KCNQ1-CHO cells;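 active means KCNQ1 current drop exceeding 3 SD of negative control wells, seen in both duplicate runs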;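 further: steady state current during a 2 s step from -80 to +40 mV; negative values mean current inhibition and positive values mean potentiation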
KCNQ2 spec – KCNQ1 inhibitor that also blocks rat KCNQ2 channel; shares compounds with KCNQ1 inh; KCNQ2 cells, FluxOR thallium flux fluorescence; inhibition, % at 10 µM; hit rate 71% among 1,600; AID 651746;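 active means mean percent inhibition of the KCNQ2 thallium signal more than 5 SD above the buffer-only control wells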;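 further: KCNQ2 expressed in CHO cells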
KCNQ1 KCNE1 spec – KCNQ1 inhibitor that also blocks human KCNQ1/KCNE1 channel; shares compounds with KCNQ1 inh; KCNQ1/KCNE1 cells, FluxOR thallium flux fluorescence; inhibition, % at 10 µM; hit rate 77% among 1,600; AID 652147;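 active means mean percent inhibition of duplicate wells above the buffer-only control mean plus 3 SD of those controls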
Of the large screens only hits and unclear results are named; the others gave an inactive call (follow-up assays come after a bar, where shown). Compounds with a hit are over-represented: about 4% of the library has one in this group of screens.

Cc1cccc(NS(=O)(=O)c2ccc(C3CCCCC3)cc2)c1	KCNQ1 inh 7 | KCNQ1 inh valid inactive | CHO KCNQ1 ctr inactive | KCNQ2 spec inactive | KCNQ1 KCNE1 spec inactive
Cc1sc(NC(=O)c2sc3nc4c(C)cccc4cc3c2N)c(C#N)c1C	KCNQ1 inh 9 | KCNQ1 inh valid 54.0 | CHO KCNQ1 ctr inactive | KCNQ2 spec inactive | KCNQ1 KCNE1 spec 87.0%
O=C1c2ccccc2C(=O)N1c1n[nH]c(CCc2ccccc2)n1	none
CC(C)(C)c1ccc(S(=O)(=O)N2CCC(c3nc4ccc(Cl)cc4[nH]3)CC2)cc1	KCNQ1 inh 10 | KCNQ1 inh valid 117 | CHO KCNQ1 ctr inactive | KCNQ2 spec 101% | KCNQ1 KCNE1 spec 108%
Cc1cccc(-n2c(O)c(C=Nc3cccc(O)c3)c3ccccc3c2=O)n1	none
CN(C)CCN(C(=O)c1ccc2c(c1)CCCC2)c1nc2cc3c(cc2s1)OCCO3	KCNQ1 inh 11 | KCNQ1 inh valid 105.5 | CHO KCNQ1 ctr 0.352 | KCNQ2 spec 125.0% | KCNQ1 KCNE1 spec 121.0%
Cc1ccc(CN(C)CC(=O)Nc2ccc3c(c2)CCC3)cc1	KCNQ1 inh 6 | KCNQ1 inh valid 83 | CHO KCNQ1 ctr inactive | KCNQ2 spec 86% | KCNQ1 KCNE1 spec 90%
CCOc1ccc(N(Cc2ccc(OC)cc2)C(=O)c2ccco2)cc1	none
O=C(Nc1cccc(-c2csc(Nc3cccc(C(F)(F)F)c3)n2)c1)c1ccccc1	none
Cc1ccc(-n2cc(CN3CCC(CO)(Cc4cccc(C(F)(F)F)c4)CC3)cn2)cc1	none
COc1ccc(C(=O)C2CCCN(Cc3cccn3-c3ccccn3)C2)c(OC)c1 (stereo unspecified)	KCNQ1 inh 6 | KCNQ1 inh valid inactive | CHO KCNQ1 ctr inactive | KCNQ2 spec 60.3% | KCNQ1 KCNE1 spec inactive
CC(C)c1ccc(S(=O)(=O)/N=C2/C=C(Sc3ncn[nH]3)C(=O)c3ccccc32)cc1	none (no result: KCNQ1 act, hERG rescue, KCNQ1 inh, KCNK9 inh)
O=C(Nc1ccccc1N1CCOCC1)c1ccccc1NS(=O)(=O)c1ccc(F)c(F)c1	KCNQ1 inh 7 | KCNQ1 inh valid 59.0 | CHO KCNQ1 ctr inactive | KCNQ2 spec 74.3% | KCNQ1 KCNE1 spec inactive
COc1ccc(N(CC(=O)NCc2ccc(Cl)cc2)S(=O)(=O)c2c(C)n[nH]c2C)cc1	KCNQ1 inh 7 | KCNQ1 inh valid 58.5 | CHO KCNQ1 ctr inactive | KCNQ2 spec 74.7% | KCNQ1 KCNE1 spec 60.0%
Cc1cc(C)cc(NC(=O)CSc2nc3ccccc3nc2N2CCCCC2)c1	KCNQ1 inh 6 | KCNQ1 inh valid 68 | CHO KCNQ1 ctr inactive | KCNQ2 spec 92% | KCNQ1 KCNE1 spec 86%
Cc1scc(C(=O)N/N=C/c2ccc(OCC(C)C)cc2)c1C	none
COC(=O)C(C)Sc1nnc2n(-c3cccc(C)c3)c(=O)c3c4c(sc3n12)CCCC4 (stereo unspecified)	KCNQ1 inh 6 | KCNQ1 inh valid 42 | CHO KCNQ1 ctr inactive | KCNQ2 spec 87% | KCNQ1 KCNE1 spec 52%
C=CCNc1nc2ccccc2nc1NS(=O)(=O)c1ccc(Br)cc1	KCNQ1 inh 7 | KCNQ1 inh valid 70.5 | CHO KCNQ1 ctr inactive | KCNQ2 spec 59.0% | KCNQ1 KCNE1 spec inactive
Cn1nccc1C(=O)NC1CC(C)(C)Cc2c1cnn2-c1ccc(F)cc1 (stereo unspecified)	KCNQ1 inh 6 | KCNQ1 inh valid inactive | CHO KCNQ1 ctr inactive | KCNQ2 spec inactive | KCNQ1 KCNE1 spec inactive
Cc1ccc2nc(/C(C#N)=C/c3ccc(-c4ccccc4C(=O)O)o3)[nH]c2c1	none
O=C1NN(c2ccccc2)C(=O)/C1=C\c1cccc(OC(=O)c2cccs2)c1	none
CC(C)(C)c1cc(NCc2ccccn2)n2ncc(-c3ccccc3)c2n1	KCNQ1 inh 7 | KCNQ1 inh valid 72 | CHO KCNQ1 ctr inactive | KCNQ2 spec inactive | KCNQ1 KCNE1 spec 61%
COc1cc(NC(=O)c2ccno2)cc(C(=O)Nc2cccc(C(F)(F)F)c2)c1	KCNQ1 inh 9 | KCNQ1 inh valid 110 | CHO KCNQ1 ctr 0.35 | KCNQ2 spec 100% | KCNQ1 KCNE1 spec 163%
CCN(CC(O)c1cccc(O)c1)C(=O)C12CC3CC(CC(C3)C1)C2 (stereo unspecified)	KCNQ1 inh 6 | KCNQ1 inh valid 66 | CHO KCNQ1 ctr inactive | KCNQ2 spec 77% | KCNQ1 KCNE1 spec 43%
COc1ccc(CCC(C)NCCc2ccc(Cl)cc2Cl)cc1 (stereo unspecified)	KCNQ1 inh 14 | KCNQ1 inh valid 99.0 | CHO KCNQ1 ctr inactive | KCNQ2 spec 96.3% | KCNQ1 KCNE1 spec 106.5%
COc1ccc(S(=O)(=O)C(C#N)c2nc3ccccc3nc2N2CCCC(C)C2)cc1 (stereo unspecified)	KCNQ1 inh 9 | KCNQ1 inh valid 124.5 | CHO KCNQ1 ctr inactive | KCNQ1 ephys val inactive | KCNQ2 spec 106.0% | KCNQ1 KCNE1 spec 126.0%
Cc1ccc(NC(=S)Nc2ccc(Br)cc2)cc1	KCNQ1 inh 7 | KCNQ1 inh valid 48 | CHO KCNQ1 ctr inactive | KCNQ2 spec inactive | KCNQ1 KCNE1 spec inactive
CCCOc1ccc(N2C(=O)CC(SC(=NCC)Nc3cccc(F)c3)C2=O)cc1 (stereo unspecified)	none
O=C(Nc1ccc(Cl)cc1Cl)c1ccc(-c2ccccc2)cc1	none
N/C(=N\S(=O)(=O)c1cc(C(F)(F)F)cc(C(F)(F)F)c1)c1ccc(Cl)cc1	KCNQ1 inh 7 | KCNQ1 inh valid inactive | CHO KCNQ1 ctr inactive | KCNQ2 spec inactive | KCNQ1 KCNE1 spec inactive
CCOC(=O)c1c(C)[nH]c(C(=O)C(C)OC(=O)c2cccc(OCc3c(C)noc3C)c2)c1C (stereo unspecified)	KCNK3 block -11.6, KCNQ1 inh 17 | KCNQ1 inh valid 127.0 | CHO KCNQ1 ctr inactive | KCNQ1 ephys val inactive | KCNQ2 spec 108.7% | KCNQ1 KCNE1 spec 138.5%
CP(=O)(Nc1cc(Cl)ccc1Cl)c1nc2c(s1)CCCC2 (stereo unspecified)	none
CCN(Cc1ccccc1)C(c1ccncc1)c1nnnn1C(C)(C)C (stereo unspecified)	none
Cc1cc(C)n(C(=O)c2ccc(Cn3nc(C)c(Br)c3C)o2)n1	none
Cc1nn(C)c(Nc2ccc(Br)cc2)c1Br	KCNQ1 inh 6 | KCNQ1 inh valid 88 | CHO KCNQ1 ctr inactive | KCNQ1 ephys val inactive | KCNQ2 spec inactive | KCNQ1 KCNE1 spec 44%
Cc1cc(C)c(S(=O)(=O)c2ccccc2C)c(N(C)C)n1	none
